Laboratory results: ChEMBL document CHEMBL1240504, “Synthesis of substituted thieno[2,3-d]pyrimidine-2,4-dithiones and their S-glycoside analogues as potential antiviral and antibacterial agents” (Eur J Med Chem, 2010)
≈ marks a conversion by molar mass, not a printed value.

Experiments:
CCRF-CEM = assay: Cytotoxicity against […] human CEM cells after 6 days by XTT assay; format: cell-based; details: 144 h
How it was run: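 Uninfected CEM cultures given serial compound dilutions (DMSO, 1:200 final dilution). Incubated 6 days at 37 °C, 5% CO2, then read by XTT formazan. IC50 is the molar concentration causing 50% inhibition of cell growth.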

Staphylococcus aureus [1] = assay: Antibacterial activity against Staphylococcus aureus MTCC 1144 after 12 to 16 hrs by turbidity assay; format: functional
How it was run: (§1)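 Broth dilution MIC in LB broth. Tubes inoculated, incubated 12–16 h and scored by eye for turbidity (growth) versus clear (no growth).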

Human alphaherpesvirus 1 [2] = assay: Antiviral activity against HSV1 infected in african green monkey Vero cells assessed as minimum antiviral concentration after 6 hrs; format: functional
How it was run: (§2)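 Modified plaque reduction in 96-well trays with no thickening overlay. Compounds dissolved in DMSO and diluted into medium, then serially diluted and added in triplicate to confluent Vero monolayers. Titred HSV-1 added in medium with 10% calf serum. Incubated 6 h at 37 °C, 5% CO2. Cells fixed with 3.7% formaldehyde and examined visually. The end-point concentration was taken from the dilution series.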

Pseudomonas putida [3] = assay: Antibacterial activity against ampicillin-resistant Pseudomonas putida MTCC 1072 at 128 mg/ml after 16 hrs by disk diffusion test; format: functional; design: dose or concentration left out as unconfirmed; details: MTCC 1072, 16 h, read-out: IZ
Vero = assay: Cytotoxicity against african green monkey Vero cells assessed as loss of monolayer present around the plaques; format: cell-based; details: Chlorocebus sabaeus
How it was run: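 Vero monolayers in serial-dilution trays with HSV-1, run in triplicate, 6 h at 37 °C, 5% CO2. Cells fixed with 3.7% formaldehyde and examined visually. IC50 is the concentration giving about 50% loss of the monolayer around HSV-1 plaques.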

Pseudomonas putida [4] = assay: Antibacterial activity against ampicillin-resistant Pseudomonas putida MTCC 1072 after 12 to 16 hrs by turbidity assay; format: functional; how it was run: as §1
Staphylococcus aureus [5] = assay: Antibacterial activity against Staphylococcus aureus MTCC 1144 at 128 mg/ml after 16 hrs by disk diffusion test; format: functional; design: dose or concentration left out as unconfirmed; details: MTCC 1144, 16 h, read-out: IZ
Pseudomonas putida [6] = assay: Antibacterial activity against ampicillin-resistant Pseudomonas putida MTCC 1072 at 64 mg/ml after 16 hrs by disk diffusion test; format: functional; design: dose or concentration left out as unconfirmed; details: MTCC 1072, 16 h, read-out: IZ
Escherichia coli [7] = assay: Antibacterial activity against Escherichia coli MTCC 41 at 64 mg/ml after 16 hrs by disk diffusion test; format: functional; design: dose or concentration left out as unconfirmed; details: MTCC 41, 16 h, read-out: IZ
Escherichia coli [8] = assay: Antibacterial activity against Escherichia coli MTCC 41 at 128 mg/ml after 16 hrs by disk diffusion test; format: functional; design: dose or concentration left out as unconfirmed; details: MTCC 41, 16 h, read-out: IZ
Staphylococcus aureus [9] = assay: Antibacterial activity against Staphylococcus aureus MTCC 1144 at 64 mg/ml after 16 hrs by disk diffusion test; format: functional; details: MTCC 1144, 16 h, read-out: IZ
How it was run: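 Disk diffusion (zone of inhibition). Bacterial isolate spread evenly over an agar plate. A filter disk carrying a known amount of compound was placed on the surface and the compound left to diffuse. The inhibition zone in the lawn was read after 16 h incubation.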

Human alphaherpesvirus 1 [10] = assay: Antiviral activity against HSV1 infected in african green monkey Vero cells after 6 hrs by plaque reduction assay; format: functional; design: scale not given: the % may be the effect or the level left; how it was run: as §2
Escherichia coli [11] = assay: Antibacterial activity against Escherichia coli MTCC 41 after 12 to 16 hrs by turbidity assay; format: functional; how it was run: as §1
[12] = Therapeutic index, ratio of IC50 for human CEM cells to EC50 for HIV1; format: cell-based, CCRF-CEM; details: read-out: Ratio IC50/EC50
How it was run: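 CEM T4 lymphocytes, with or without HIV-1, were incubated with serially diluted compounds (DMSO solution diluted 1:100 in medium; 1:200 final dilution after cells and virus were added) at 37 °C in 5% CO2 for 6 days. Controls were untreated and AZT-treated. Read-out was XTT formazan, measured spectrophotometrically plus microscopy. EC50 is 50% protection from cytopathic effect; IC50 is 50% growth inhibition in uninfected cultures.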

[13] = system: Human immunodeficiency virus 1; assay: Antiviral activity against HIV1 infected in human CEM cells assessed as protection against virus-induced cytopathic effect after 6 days by XTT assay; format: functional, organism-based; details: Human immunodeficiency virus 1, CCRF-CEM, 144 h
How it was run: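 CEM T4 lymphocytes received serially diluted compounds (DMSO stock diluted 1:100 in medium, 1:200 final dilution), then HIV-1. Incubated 6 days at 37 °C, 5% CO2. Formazan read spectrophotometrically after XTT, with microscopic check for viable cells. EC50 is the concentration giving 50% protection against the HIV cytopathic effect. AZT-treated wells served as positive control.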

Compound | IC50 (CCRF-CEM) [µM] | MIC (Staphylococcus aureus [1]) [µg/mL] | MAC (Human alphaherpesvirus 1 [2]) [µM] | zone of inhibition (Pseudomonas putida [3]) [mm] | IC50 (Vero) [µM] | MIC (Pseudomonas putida [4]) [µg/mL] | zone of inhibition (Staphylococcus aureus [5]) [mm] | zone of inhibition (Pseudomonas putida [6]) [mm] | zone of inhibition (Escherichia coli [7]) [mm] | zone of inhibition (Escherichia coli [8]) [mm] | zone of inhibition at 64000 µg/mL (Staphylococcus aureus [9]) [mm] | Activity (Human alphaherpesvirus 1 [10]) [%] | MIC (Escherichia coli [11]) [µg/mL] | selectivity ratio [12] | EC50 [13] [µM]
OC[C@H]1O[C@@H](Sc2nc3sc4c(c3c(=S)[nH]2)CCCC4)[C@@H](O)[C@@H]1O | > 100 | > 128 | 0.29 | > 3 | > 1.7 | 64 (≈ 166 µM) | > 2 | > 3 | > 2 | > 3 | > 2 | 30 | 128 (≈ 331 µM) | > 1 | > 100
OC[C@H]1O[C@@H](Sc2nc3sc4c(c3c(=S)[nH]2)CCCCC4)[C@@H](O)[C@@H]1O | > 100 | 128 (≈ 320 µM) | 0.21 | > 3 | > 1.46 | 128 (≈ 320 µM) | > 3 | > 2 | > 2 | > 3 | > 2 | 24 | 128 (≈ 320 µM) | > 1 | > 100
